Values after ≈ are worked out from the molar mass of the structure shown. Active and inactive are the calls of the source. The rule behind the calls is not given here.
How the values were obtained:
[1] = test system: Candida albicans; test: Antifungal activity against Candida albicans isolate 17 grown in RPMI 1640 medium incubated for 24 hrs by microdilution method; assay type: functional; settings: isolate 17, 24 h
Summary of the method: (§1)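 C. albicans standard strain SC5314 and clinical isolates g5 and 17# tested by broth microdilution in YNB or RPMI 1640 medium. Plates incubated at 35 °C for up to 72 h, with visual readings taken at 24 h. MIC taken as the lowest concentration preventing visible growth.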

[2] = test system: Ceratobasidium cereale; test: Antifungal activity against Rhizoctonia cerealis assessed as reduction in growth at 50 mg/l by mycelium growth rate method relative to control; assay type: functional
Summary of the method: (§2)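 Mycelium growth rate method against S. sclerotiorum, P. capsici, P. piricola, R. cerealis, W. anthracnose and R. bakanae. Each compound tested at 50 mg/L, with chlorothalonil and PTB as controls. Relative inhibitory ratio (%) calculated from mycelial growth.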

[3] = test system: Candida albicans; test: Antifungal activity against Candida albicans SC5314 grown in RPMI 1640 medium incubated for 24 hrs by microdilution method; assay type: functional; settings: SC5314, 24 h; summary of the method: as §1
[4] = test system: Candida albicans; test: Inhibition of Candida albicans AHAS catalytic subunit at 10 uM using pyruvate as substrate measured after 30 mins by colorimetric method relative to control
Summary of the method: (§3)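 Colorimetric assay in 50 mM potassium phosphate pH 7.0 with 50 mM pyruvate, 1 mM thiamine diphosphate, 10 mM MgCl2 and 10 μM FAD. Incubated 30 min at 37 °C for plant AHAS and 30 °C for fungal AHAS. Acetolactate formed was then quantified.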

[5] = test system: Candida albicans; test: Inhibition of Candida albicans AHAS catalytic subunit at 100 uM using pyruvate as substrate measured after 30 mins by colorimetric method relative to control; summary of the method: as §3
[6] = test system: Candida albicans; test: Antifungal activity against Candida albicans isolate g5 grown in RPMI 1640 medium incubated for 24 hrs by microdilution method; assay type: functional; settings: isolate g5, 24 h; summary of the method: as §1
[7] = test system: Candida albicans; test: Antifungal activity against Candida albicans SC5314 grown in YNB medium incubated for 24 hrs by microdilution method; assay type: functional; settings: SC5314, 24 h; summary of the method: as §1
[8] = test system: Candida albicans; test: Antifungal activity against Candida albicans isolate 17 grown in YNB medium incubated for 24 hrs by microdilution method; assay type: functional; settings: isolate 17, 24 h; summary of the method: as §1
[9] = test system: Candida albicans; test: Antifungal activity against Candida albicans isolate g5 grown in YNB medium incubated for 24 hrs by microdilution method; assay type: functional; settings: isolate g5, 24 h; summary of the method: as §1
[10] = test system: Arabidopsis thaliana; test: Inhibition of Arabidopsis thaliana AHAS catalytic subunit using pyruvate as substrate at 100 uM measured after 30 mins by colorimetric method relative to control; summary of the method: as §3
[11] = test system: Arabidopsis thaliana; test: Inhibition of Arabidopsis thaliana AHAS catalytic subunit using pyruvate as substrate at 10 uM measured after 30 mins by colorimetric method relative to control; summary of the method: as §3
[12] = test system: Brassica rapa subsp. oleifera; test: Herbicidal activity against Brassica campestris L assessed as inhibition of rape root growth at 100 mg/l root growth incubated for 48 hrs relative to control; assay type: functional
Summary of the method: (§4)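 Rape seeds soaked in distilled water for 4 h, then placed on filter paper wetted with inhibitor solution, 15 seeds per 6-cm dish. Germinated in the dark at 28 °C for 48 h. Mean length of 10 roots per plate measured.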

[13] = test system: Brassica rapa subsp. oleifera; test: Herbicidal activity against Brassica campestris L assessed as inhibition of rape root growth at 10 mg/l root growth incubated for 48 hrs relative to control; assay type: functional; summary of the method: as §4
[14] = test system: Sclerotinia sclerotiorum; test: Antifungal activity against Sclerotinia sclerotiorum assessed as reduction in growth at 50 mg/l by mycelium growth rate method relative to control; assay type: functional; summary of the method: as §2
[15] = test system: Phytophthora capsici; test: Antifungal activity against Phytophthora capsici assessed as reduction in growth at 50 mg/l by mycelium growth rate method relative to control; assay type: functional; summary of the method: as §2
[16] = test system: Botryosphaeria berengeriana; test: Antifungal activity against Physalospora pyricola assessed as reduction in growth at 50 mg/l by mycelium growth rate method relative to control; assay type: functional; summary of the method: as §2
[17] = test system: Colletotrichum; test: Antifungal activity against Colletotrichum (W. anthracnose) assessed as reduction in growth at 50 mg/l by mycelium growth rate method relative to control; assay type: functional; summary of the method: as §2
[18] = test system: Fusarium fujikuroi; test: Antifungal activity against Gibberella fujikuroi assessed as reduction in growth at 50 mg/l by mycelium growth rate method relative to control; assay type: functional; summary of the method: as §2
[19] = test system: Ceratobasidium cereale; test: Antifungal activity against Rhizoctonia cerealis assessed as reduction in growth mycelium growth rate method relative to control; assay type: functional, organism-based
Summary of the method: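 EC50 against R. cerealis derived from mycelium growth-rate inhibition over a concentration series, using a probit fit: Probit = m(log10[I] − log10[EC50]) + 5.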

[20] = test system: Mythimna separata; test: Insecticidal activity against Mythimna separata assessed as larval mortality at 600 mg/l by leaf-dip method; assay type: functional
[21] = test system: Tobacco mosaic virus; test: Antiviral activity against Tobacco mosaic virus inoculated in Nicotiana tabacum leaves assessed as passivation by measuring local lesion numbers at 500 mg/l pre-incubated with virus for 30 mins followed by inoculation and measured up to 4 days; assay type: functional
Summary of the method: (§5)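 Passivation assay: TMV mixed with an equal volume of compound solution for 30 min, then rubbed onto the left half of N. tabacum L. leaves. The right half received virus mixed with solvent as control. Local lesions counted 3–4 days after inoculation. Compounds tested at 500 or 100 mg/L.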

[22] = test system: Tobacco mosaic virus; test: Antiviral activity against Tobacco mosaic virus inoculated in Nicotiana tabacum leaves assessed as passivation by measuring local lesion numbers at 100 mg/l pre-incubated with virus for 30 mins followed by inoculation and measured up to 4 days; assay type: functional; summary of the method: as §5
[23] = test system: Severe acute respiratory syndrome-related coronavirus; test: Inhibition of SARS coronavirus M protease using AVLQSGFRKK as substrate at 20 uM by FRET assay relative to control
Summary of the method: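 Purified SARS-CoV Mpro assayed by FRET. Protein, compound and substrate were preheated at 37 °C and oscillated. Fluorescence (ex 320/em 405 nm) was read every 5 s for 200 reads.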

SMILES	MIC [1] [mg/L]	inhibition at 50 µg/mL [2] [%]	MIC [3] [mg/L]	inhibition [4] [%]	inhibition [5] [%]	MIC [6] [mg/L]	MIC [7] [mg/L]	MIC [8] [mg/L]	MIC [9] [mg/L]	inhibition [10] [%]	inhibition [11] [%]	inhibition (INH) [12] [%]	inhibition (INH) [13] [%]	inhibition at 50 µg/mL [14] [%]	inhibition at 50 µg/mL [15] [%]	inhibition at 50 µg/mL [16] [%]	inhibition at 50 µg/mL [17] [%]	inhibition at 50 µg/mL [18] [%]	inhibition at 500 µg/mL [21] [%]	inhibition [23] [%]	further results
COc1cc(OC)nc(Sc2ccc(C(=O)O)cc2F)n1	> 100	91.7	> 100	81.7	91.7	> 100	> 100	> 100	> 100	100	40	82.2	48	83.3	58.3	50	40.5	48.5	46.5	26.8	EC50 [19]: 11.8 mg/L (≈ 38 µM); mortality at 600 µg/mL [20]: 30%; inhibition at 100 µg/mL [22]: 6.8%
COc1cc(OC)nc(Sc2ccc(Cl)cc2C(=O)O)n1	> 100	89.3	> 100	80.6	96.6	> 100	> 100	> 100	> 100	100	34	54.5	0	63.9	41.7	40.6	52.4	48.5	0	4.6	EC50 [19]: 14.1 mg/L (≈ 43.2 µM); mortality at 600 µg/mL [20]: 5%; inhibition [22]: inactive
COc1nc(OC)nc(Oc2cccc(I)c2)n1	> 100	90.5	> 100	0	29.4	> 100	> 100	> 100	> 100	84.7	8.9	88.1	80.2	66.7	33.3	59.4	23.8	6.1	17.1	0	EC50 [19]: 10.9 mg/L (≈ 30.4 µM); inhibition [22]: inactive
COc1cc(OC)nc(Sc2ccc(C(=O)O)cc2Cl)n1	> 100	89.3	> 100	62.3	85	> 100	> 100	> 100	> 100	100	31.4	73.4	30.6	83.3	41.7	76.6	28.6	60.6	0	0	EC50 [19]: 9.2 mg/L (≈ 28.2 µM); mortality at 600 µg/mL [20]: 50%; inhibition [22]: inactive
N#Cc1c(Cl)c(Cl)c(Cl)c(C#N)c1Cl [CHLOROTHALONIL]		96.8												87.6	80.8	92.5	78.6	75.4			EC50 [19]: 5.3 mg/L (≈ 19.9 µM)
COc1cc(OC)nc(Sc2ccc(C(=O)O)cc2Br)n1	> 100	96.4	> 100	70.7	94.6	> 100	25 (≈ 67.3 µM)	12.5 (≈ 33.7 µM)	25 (≈ 67.3 µM)	100	48.9	26.4	0	50	42.7	51.6	45.2	39.4	0	0	EC50 [19]: 11.4 mg/L (≈ 30.7 µM); mortality at 600 µg/mL [20]: 50%; inhibition [22]: inactive
COc1nc(OC)nc(Sc2ccc(C(=O)O)cc2F)n1	> 100	57.1	> 100	52.3	94.9	> 100	> 100	3.12 (≈ 10 µM)	> 100	18.7	13.8	27.6	0	61.1	16.7	53.1	19	6.1	0	89.5	mortality at 600 µg/mL [20]: 30%; inhibition [22]: inactive
COc1nc(OC)nc(Sc2ccc(C#N)cc2Br)n1	> 100	94	> 100	32.1	68.6	> 100	> 100	> 100	> 100	98.3	53.1	25	0	13.9	8.3	56.3	19	51.5	0	39.3	EC50 [19]: 12.4 mg/L (≈ 35.1 µM); mortality at 600 µg/mL [20]: 30%; inhibition [22]: inactive
COc1cc(OC)nc(Sc2cc(C(F)(F)F)ccc2C#N)n1	> 100	70.2	> 100	7.9	26.1	> 100	> 100	> 100	> 100	91.6	18	66.1	12.3	11.1	66.7	28.1	26.2	45.5	35.8	29.9	mortality at 600 µg/mL [20]: 65%; inhibition [22]: inactive

Reference: ChEMBL document CHEMBL4390648, “Chemical synthesis, crystal structure, versatile evaluation of their biological activities and molecular simulations of novel pyrithiobac derivatives” (Eur J Med Chem, 2019)
